Source: ChEMBL document CHEMBL4725360, “Optimization of Acetazolamide-Based Scaffold as Potent Inhibitors of Vancomycin-Resistant Enterococcus” (J Med Chem, 2020)
≈ marks a conversion by molar mass, not a printed value. Each block holds one compound with its values, some of them ahead of it. Calls of active or inactive are those of the source. The calls are words filed in the database; no cut-off is given here.

How the values were obtained:
[1] = system: Enterococcus faecium; assay: Antibacterial activity against Enterococcus faecium HM965 incubated for 18 to 20 hrs under aerobic condition by CLSI protocol based broth microdilution assay; type: functional; details: time hrs 18-20
Procedure, shortened: (§1)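 Broth microdilution per CLSI. Strains grown aerobically overnight on trypticase soy agar at 37 °C. Inoculum set to 0.5 McFarland, diluted in trypticase soy broth to about 5 × 10⁵ CFU/mL. Agents serially diluted, plates incubated aerobically at 37 °C for 18–20 h. MIC is the lowest concentration with no visible growth. Compound stocks 10 mg/mL in DMSO.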

[2] = system: Enterococcus faecium; assay: Antibacterial activity against Enterococcus faecium HM968 incubated for 18 to 20 hrs under aerobic condition by CLSI protocol based broth microdilution assay; type: functional; details: time hrs 18-20; procedure, shortened: as §1
[3] = system: Enterococcus faecium; assay: Antibacterial activity against Enterococcus faecium NR-28978 incubated for 18 to 20 hrs under aerobic condition by CLSI protocol based broth microdilution assay; type: functional; details: time hrs 18-20; procedure, shortened: as §1
[4] = system: Enterococcus faecium; assay: Antibacterial activity against Enterococcus faecium NR-31903 incubated for 18 to 20 hrs under aerobic condition by CLSI protocol based broth microdilution assay; type: functional; details: time hrs 18-20; procedure, shortened: as §1
[5] = system: Enterococcus faecium; assay: Antibacterial activity against Enterococcus faecium NR-32065 incubated for 18 to 20 hrs under aerobic condition by CLSI protocol based broth microdilution assay; type: functional; details: time hrs 18-20; procedure, shortened: as §1
[6] = system: Enterococcus faecium; assay: Antibacterial activity against Enterococcus faecium NR-31914 incubated for 18 to 20 hrs under aerobic condition by CLSI protocol based broth microdilution assay; type: functional; details: time hrs 18-20; procedure, shortened: as §1
[7] = system: Enterococcus faecium; assay: Antibacterial activity against Enterococcus faecium NR-31916 incubated for 18 to 20 hrs under aerobic condition by CLSI protocol based broth microdilution assay; type: functional; details: time hrs 18-20; procedure, shortened: as §1
[8] = system: Enterococcus faecium; assay: Antibacterial activity against Enterococcus faecium NR-32052 incubated for 18 to 20 hrs under aerobic condition by CLSI protocol based broth microdilution assay; type: functional; details: time hrs 18-20; procedure, shortened: as §1
[9] = system: Enterococcus faecium; assay: Antibacterial activity against Enterococcus faecium NR-31971 incubated for 18 to 20 hrs under aerobic condition by CLSI protocol based broth microdilution assay; type: functional; details: time hrs 18-20; procedure, shortened: as §1
[10] = system: Enterococcus faecalis; assay: Antibacterial activity against Enterococcus faecalis HM-335 incubated for 18 to 20 hrs under aerobic condition by CLSI protocol based broth microdilution assay; type: functional; details: time hrs 18-20; procedure, shortened: as §1
[11] = system: Enterococcus faecalis; assay: Antibacterial activity against Enterococcus faecalis HM-334 incubated for 18 to 20 hrs under aerobic condition by CLSI protocol based broth microdilution assay; type: functional; details: time hrs 18-20; procedure, shortened: as §1
[12] = system: Enterococcus faecalis; assay: Antibacterial activity against Enterococcus faecalis NR-31975 incubated for 18 to 20 hrs under aerobic condition by CLSI protocol based broth microdilution assay; type: functional, organism-based; details: time hrs 18-20; procedure, shortened: as §1
[13] = system: Enterococcus faecalis; assay: Antibacterial activity against Enterococcus faecalis NR-31970 incubated for 18 to 20 hrs under aerobic condition by CLSI protocol based broth microdilution assay; type: functional, organism-based; details: time hrs 18-20; procedure, shortened: as §1
[14] = system: Caco-2; assay: Cytotoxicity against human Caco2 cells at 128 ug/ml incubated for 2 hrs by MTS assay; type: cell-based; details: caco-2, 2 h, dose 128 µg/ml
Procedure, shortened: (§2)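 Caco-2 cells maintained in DMEM with 10% FBS, non-essential amino acids and penicillin-streptomycin at 37 °C, 5% CO₂. Compound exposure for 2 h in serum-free medium at several concentrations; DMSO-matched controls. Viability expressed relative to DMSO controls (mean ± SD), and CC₅₀ derived.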

[15] = Cytotoxicity against human Caco2 cells incubated for 2 hrs by MTS assay; type: cell-based; details: Caco-2 cells; procedure, shortened: as §2
[16] = system: Enterococcus faecium; assay: Inhibition of carbonic anhydrase in Enterococcus faecium ATCC 700221 assessed as antibacterial activity incubated for 18 to 20 hrs in presence of ambient air by CLSI protocol based broth microdilution assay; details: time hrs 18-20
Procedure, shortened: (§3)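 CLSI broth microdilution: inoculum about 5 × 10⁵ CFU/mL in trypticase soy broth with serial dilutions of agents. Paired plates incubated at 37 °C for 18–20 h, one set in ambient air ("normal"), the other under 5% CO₂. MIC is the lowest concentration completely inhibiting visible growth.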

[17] = system: Enterococcus faecium; assay: Inhibition of carbonic anhydrase in Enterococcus faecium ATCC 700221 assessed as antibacterial activity incubated for 18 to 20 hrs in presence of 5% CO2 by CLSI protocol based broth microdilution assay; details: time hrs 18-20; procedure, shortened: as §3
[18] = system: Enterococcus faecium; assay: Bacteriostatic activity against Enterococcus faecium ATCC 700221 assessed as reduction in bacterial burden at 5 times MIC preincubated for 24 hrs followed by replating on soya agar plates and measured after 16 hrs by time-kill assay; type: functional, organism-based
Procedure, shortened: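 E. faecium ATCC 700221 overnight culture diluted in trypticase soy broth to 3.5 × 10⁶ CFU/mL. […] Samples taken at 2, 4, 6, 8, 12 and 24 h, diluted in PBS and plated on trypticase soy agar. Colonies counted after 16 h at 37 °C. Detection limit 100 CFU/mL. Two-way ANOVA with Dunnett's test.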

[19] = Aqueous solubility of compound in pH 7.4 PBS measured at 24 hrs by HPLC analysis; type: physicochemical; details: buffer, pH 7.4, 24 h
Procedure, shortened: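 HPLC principal-peak area of the buffer sample compared with a 200 μM calibration standard in methanol/water 60/40.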

[20] = Apparent permeability across apical to basolateral side in human Caco2 cells; type: ADME, cell-based; details: caco-2
Procedure, shortened: (§4)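 Bi-directional Caco-2 monolayer permeability, run at Eurofins: donor at pH 6.5, receiver at pH 7.4, both A→B and B→A. Papp derived from receiver concentration at the end point, incubation time, monolayer area and mid-point donor concentration. Concentrations taken as peak areas.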

[21] = Apparent permeability across basolateral to apical side in human Caco2 cells; type: ADME, cell-based; details: caco-2; procedure, shortened: as §4
[22] = Metabolic stability in human liver microsomes assessed as compound remaining measured after 60 mins; type: ADME, Microsome; details: 1 h
Procedure, shortened: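 Human liver microsomes at 0.1 mg/mL, 37 °C. Percent parent remaining at 60 min, mean of 2 replicates.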

[23] = Half life in human liver microsomes after 60 mins; type: ADME, Microsome; details: 1 h
[24] = Tmax in ICR mouse at 10 mg/kg, po administered via gavage and measured after 10 to 1440 mins by LC/MS/MS analysis; type: ADME, organism-based; details: in vivo, time 10-1440 min
Procedure, shortened: (§5)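 Male ICR mice, 10 mg/kg single oral gavage; n = 3 mice per time point, 8 time points from 10 to 1440 min. Plasma taken by cardiac puncture and mixed with buffer containing oxybutynin internal standard. Samples diluted with acetonitrile, then LC/MS/MS on C18 with acetonitrile/water–formic acid mobile phases in MRM mode. Concentration read off a standard curve.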

[25] = Plasma concentration in ICR mouse at 10 mg/kg, po administered via gavage and measured after 10 to 1440 mins by LC/MS/MS analysis; type: ADME, organism-based; details: in vivo, time 10-1440 min; procedure, shortened: as §5
[26] = Cmax in ICR mouse at 10 mg/kg, po administered via gavage and measured after 30 mins by LC/MS/MS analysis; type: ADME, organism-based; parameters: route oral, dose 10 mg/kg, time 10-1440; details: in vivo, 0.5 h; procedure, shortened: as §5
[27] = AUC(0 to infinity) in ICR mouse at 10 mg/kg, po administered via gavage and measured after 10 to 1440 mins by LC/MS/MS analysis; type: ADME, organism-based; parameters: route oral, dose 10 mg/kg, time 10-1440; details: in vivo; procedure, shortened: as §5
[28] = Dose normalized AUC in ICR mouse at 10 mg/kg, po administered via gavage and measured after 10 to 1440 mins by LC/MS/MS analysis; type: ADME, organism-based; details: in vivo, time 10-1440 min; procedure, shortened: as §5
[29] = MRT in ICR mouse at 10 mg/kg, po administered via gavage and measured after 10 to 1440 mins by LC/MS/MS analysis; type: ADME, organism-based; details: in vivo, time 10-1440 min; procedure, shortened: as §5
[30] = Drug excretion in ICR mouse at 10 mg/kg, po administered via gavage and measured after 1440 mins by LC/MS/MS analysis; type: ADME, organism-based; details: in vivo, read-out: Drug excretion
[31] = system: Enterococcus faecium; assay: Antibacterial activity against Enterococcus faecium NR-31972 incubated for 18 to 20 hrs under aerobic condition by CLSI protocol based broth microdilution assay; type: functional; details: time hrs 18-20; procedure, shortened: as §1
[32] = system: Enterococcus faecium; assay: Inhibition of carbonic anhydrase in Enterococcus faecium NR-31971 assessed as antibacterial activity incubated for 18 to 20 hrs in presence of ambient air by CLSI protocol based broth microdilution assay; details: time hrs 18-20; procedure, shortened: as §3
[33] = system: Enterococcus faecium; assay: Inhibition of carbonic anhydrase in Enterococcus faecium NR-31972 assessed as antibacterial activity incubated for 18 to 20 hrs in presence of ambient air by CLSI protocol based broth microdilution assay; details: time hrs 18-20; procedure, shortened: as §3
[34] = system: Enterococcus faecium; assay: Inhibition of carbonic anhydrase in Enterococcus faecium HM-965 assessed as antibacterial activity incubated for 18 to 20 hrs in presence of ambient air by CLSI protocol based broth microdilution assay; details: time hrs 18-20; procedure, shortened: as §3
[35] = system: Enterococcus faecalis; assay: Inhibition of carbonic anhydrase in Enterococcus faecalis HM-334 assessed as antibacterial activity incubated for 18 to 20 hrs in presence of ambient air by CLSI protocol based broth microdilution assay; details: time hrs 18-20; procedure, shortened: as §3
[36] = system: Enterococcus faecium; assay: Inhibition of carbonic anhydrase in Enterococcus faecium NR-31971 assessed as antibacterial activity incubated for 18 to 20 hrs in presence of 5% CO2 by CLSI protocol based broth microdilution assay; details: time hrs 18-20; procedure, shortened: as §3
[37] = system: Enterococcus faecium; assay: Inhibition of carbonic anhydrase in Enterococcus faecium NR-31972 assessed as antibacterial activity incubated for 18 to 20 hrs in presence of 5% CO2 by CLSI protocol based broth microdilution assay; details: time hrs 18-20; procedure, shortened: as §3
[38] = system: Enterococcus faecium; assay: Inhibition of carbonic anhydrase in Enterococcus faecium HM-965 assessed as antibacterial activity incubated for 18 to 20 hrs in presence of 5% CO2 by CLSI protocol based broth microdilution assay; details: time hrs 18-20; procedure, shortened: as §3
[39] = system: Enterococcus faecalis; assay: Inhibition of carbonic anhydrase in Enterococcus faecalis HM-334 assessed as antibacterial activity incubated for 18 to 20 hrs in presence of 5% CO2 by CLSI protocol based broth microdilution assay; details: time hrs 18-20; procedure, shortened: as §3

- MIC [1]: 0.007 µg/mL (≈ 0.022 µM)
- MIC [2]: 0.03 µg/mL (≈ 0.0942 µM)
- MIC [3]: 0.06 µg/mL (≈ 0.188 µM)
- MIC [4]: 0.015 µg/mL (≈ 0.0471 µM)
- MIC [5]: 0.015 µg/mL (≈ 0.0471 µM)
- MIC [6]: 0.03 µg/mL (≈ 0.0942 µM)
- MIC [7]: 0.03 µg/mL (≈ 0.0942 µM)
- MIC [8]: 0.015 µg/mL (≈ 0.0471 µM)
- MIC [9]: 0.007 µg/mL (≈ 0.022 µM)
- MIC [10]: 0.03 µg/mL (≈ 0.0942 µM)
- MIC [11]: 0.007 µg/mL (≈ 0.022 µM)
- inhibition [16]: Active
- inhibition [17]: inactive
- solubility [19]: 32.8 µM (≈ 10.4 µg/mL)
- Papp [20]: 6.5 10^-6 cm/s
- Papp [21]: 14.1 10^-6 cm/s
- Stabilty [22]: 62%
- t1/2 [23]: 1.23 h
- Tmax [24]: 0.5 h
- Cp [25]: 184 ng/mL
- Cmax [26]: 456 ng/mL
- AUC(0-inf) [27]: 562 ng·h/mL
- AUC/dose [28]: 56 kg·ng·h/mL/mg
- MRT [29]: 1.35 h
- dose excreted at 24 h [30]: 100%
- MIC [31]: 0.015 µg/mL (≈ 0.0471 µM)
SMILES: NS(=O)(=O)c1nnc(NC(=O)CCC2CCCCC2)s1
- Activity [12]: Active
- Activity [13]: Active
- Activity [14]: Non-Toxic
- CC50 at 2 h [15]: > 128 µg/mL
- Activity [18]: Active

- MIC [3]: 0.125 µg/mL (≈ 0.411 µM)
- MIC [4]: 0.125 µg/mL (≈ 0.411 µM)
- MIC [7]: 0.125 µg/mL (≈ 0.411 µM)
- MIC [32]: 0.03 µg/mL
- MIC [33]: 0.06 µg/mL
- MIC [34]: 0.06 µg/mL
- MIC [35]: 0.03 µg/mL
- MIC [16]: 0.06 µg/mL
- MIC [36]: > 64 µg/mL
- MIC [37]: > 64 µg/mL
- MIC [38]: > 64 µg/mL
- MIC [39]: > 64 µg/mL
- MIC [17]: > 64 µg/mL
SMILES: NS(=O)(=O)c1nnc(NC(=O)CC2CCCCC2)s1
- Activity [12]: Active
- Activity [13]: Active
- Activity [14]: Non-Toxic
- CC50 at 2 h [15]: > 128 µg/mL
